Calls of active or inactive are those of the source. The rule behind the calls is not given here.
Experiments:
THP-1 [1] = experiment: Cytotoxicity against human THP1 cells assessed as LDH release at 20.2 uM; assay type: cell-based; settings: thp-1, 20.2 µM
In short: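 LDH leakage into the medium used as the cytotoxicity read-out, taken at the highest concentration tested.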

PBMC [2] = experiment: Immunomodulatory effect in human PBMC cells assessed as LPS-induced IL1-beta release at 20.2 uM after 18 hrs by flow cytometry analysis relative to LPS; assay type: functional
In short: (§1)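 Human PBMC isolated from healthy-donor buffy coats on a Ficoll-Paque gradient. Cultured in RPMI 1640 with 10% heat-inactivated FCS, 2 mM L-glutamine and 50 µM 2-mercaptoethanol. 0.5 × 10⁶ cells exposed to 20.2 µM compound plus 10 ng/ml LPS, DMSO ≤0.1%, for 18 h at 37 °C in 5% CO₂. Supernatant cytokines measured by flow cytometric bead assay. Values are % of LPS alone, mean ± SD of 4 samples, two donors.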

PBMC [3] = experiment: Immunomodulatory effect in human PBMC cells assessed as increase in LPS-induced IL-10 release at 20.2 uM after 18 hrs by flow cytometry analysis relative to LPS; assay type: functional; in short: as §1
THP-1 [4] = experiment: Immunomodulatory effect in human THP1 cells assessed as increase in LPS-induced TNF-alpha release at 200 uM after 24 hrs by sandwich ELISA relative to LPS; assay type: functional
In short: (§2)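 THP-1 cells at 10⁶ cells/ml in RPMI 1640 with 10% heat-inactivated FCS. Co-incubated 24 h with compound (0.2–200 µM) plus E. coli 0127:B8 LPS 1 ng/ml, DMSO vehicle ≤0.2% final. TNF-α in supernatant expressed as % of LPS-induced release, mean ± SD of 6 samples.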

THP-1 [5] = experiment: Immunomodulatory effect in human THP1 cells assessed as increase in LPS-induced TNF-alpha release at 2 uM after 24 hrs by sandwich ELISA relative to LPS; assay type: functional; in short: as §2
PBMC [6] = experiment: Immunostimulatory effect in human PBMC cells assessed as increase in […]/ionomycin-induce IL-10 release at 20.2 uM after 18 hrs by flow cytometry analysis relative to PMA and ionomycin; assay type: functional
In short: (§3)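 PBMC prepared from donor buffy coat on Ficoll-Paque and kept in supplemented RPMI 1640. Cells (0.5 × 10⁶) given 20.2 µM compound with PMA 3.33 ng/ml and ionomycin 500 nM (final) for 18 h at 37 °C, 5% CO₂. Supernatant IL-1β, IL-6, IL-8, IL-10 and TNF-α read by flow cytometry. Expressed relative to PMA/ionomycin alone, mean ± SD of 4 samples, two donors.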

PBMC [7] = experiment: Immunomodulatory effect in human PBMC cells assessed as increase in LPS-induced IL-8a release at 20.2 uM after 18 hrs by flow cytometry analysis relative to LPS; assay type: functional; in short: as §1
PBMC [8] = experiment: Immunostimulatory effect in human PBMC cells assessed as increase in […]/ionomycin-induce IL-6 release at 20.2 uM after 18 hrs by flow cytometry analysis relative to PMA and ionomycin; assay type: functional; in short: as §3
PBMC [9] = experiment: Cytotoxicity against human PBMC assessed as LDH release at 20.2 uM; assay type: cell-based
PBMC [10] = experiment: Immunostimulatory effect in human PBMC cells assessed as increase in […]/ionomycin-induce IL1-beta release at 20.2 uM after 18 hrs by flow cytometry analysis relative to PMA and ionomycin; assay type: functional; in short: as §3
PBMC [11] = experiment: Immunomodulatory effect in human PBMC cells assessed as increase in LPS-induced TNFalpha release at 20.2 uM after 18 hrs by flow cytometry analysis relative to LPS; assay type: functional; in short: as §1
THP-1 [12] = experiment: Toxicity in human THP1 cells assessed TNF-alpha release at 20.2 uM after 24 hrs by sandwich ELISA; assay type: cell-based; settings: thp-1, 24 h
In short: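 THP-1 in supplemented RPMI 1640 co-incubated 24 h with 20.2 µM compound and 1 ng/ml LPS, DMSO ≤0.2%. TNF-α release expressed as % of the LPS-only response, mean ± SD of 6 samples, Mann-Whitney U test.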

THP-1 [13] = experiment: Immunomodulatory effect in human THP1 cells assessed as increase in LPS-induced TNF-alpha release at 20.2 uM after 24 hrs by sandwich ELISA relative to LPS; assay type: functional; in short: as §2
THP-1 [14] = experiment: Immunomodulatory effect in human THP1 cells assessed as increase in LPS-induced TNF-alpha release after 24 hrs by sandwich ELISA relative to LPS; assay type: functional, cell-based; in short: as §2
PBMC [15] = experiment: Immunostimulatory effect in human PBMC cells assessed as increase in […]/ionomycin-induce TNFalpha release at 20.2 uM after 18 hrs by flow cytometry analysis relative to PMA and ionomycin; assay type: functional; in short: as §3
PBMC [16] = experiment: Immunostimulatory effect in human PBMC cells assessed as increase in […]/ionomycin-induce IL-8a release at 20.2 uM after 18 hrs by flow cytometry analysis relative to PMA and ionomycin; assay type: functional; in short: as §3
THP-1 [17] = experiment: Immunomodulatory effect in human THP1 cells assessed as increase in LPS-induced TNF-alpha release at 0.2 uM after 24 hrs by sandwich ELISA relative to LPS; assay type: functional; in short: as §2
PBMC [18] = experiment: Immunomodulatory effect in human PBMC cells assessed as increase in LPS-induced IL-6 release at 20.2 uM after 18 hrs by flow cytometry analysis relative to LPS; assay type: functional; in short: as §1
PBMC [19] = experiment: Immunosuppressive effect in human PBMC cells assessed as […] in […]/ionomycin-induce TNFalpha release at 20.2 uM after 18 hrs by flow cytometry analysis relative to PMA and ionomycin; assay type: functional; in short: as §3
PBMC [20] = experiment: Immunomodulatory effect in human PBMC cells assessed as decrease in LPS-induced IL-6 release at 20.2 uM after 18 hrs by flow cytometry analysis relative to LPS; assay type: functional; parameters: scale not given: the % may be the effect or the level left; in short: as §1
PBMC [21] = experiment: Immunomodulatory effect in human PBMC cells assessed as decrease in LPS-induced IL-8a release at 20.2 uM after 18 hrs by flow cytometry analysis relative to LPS; assay type: functional; parameters: scale not given: the % may be the effect or the level left; in short: as §1
PBMC [22] = experiment: Immunomodulatory effect in human PBMC cells assessed as decrease in LPS-induced IL-10 release at 20.2 uM after 18 hrs by flow cytometry analysis relative to LPS; assay type: functional; parameters: scale not given: the % may be the effect or the level left; in short: as §1
PBMC [23] = experiment: Immunosuppressive effect in human PBMC cells assessed as […] in […]/ionomycin-induce IL1-beta release at 20.2 uM after 18 hrs by flow cytometry analysis relative to PMA and ionomycin; assay type: functional; in short: as §3
PBMC [24] = experiment: Immunosuppressive effect in human PBMC cells assessed as […] in […]/ionomycin-induce IL-6 release at 20.2 uM after 18 hrs by flow cytometry analysis relative to PMA and ionomycin; assay type: functional; in short: as §3
PBMC [25] = experiment: Immunosuppressive effect in human PBMC cells assessed as […] in […]/ionomycin-induce IL-8a release at 20.2 uM after 18 hrs by flow cytometry analysis relative to PMA and ionomycin; assay type: functional; in short: as §3
PBMC [26] = experiment: Immunosuppressive effect in human PBMC cells assessed as […] in […]/ionomycin-induce IL-10 release at 20.2 uM after 18 hrs by flow cytometry analysis relative to PMA and ionomycin; assay type: functional; in short: as §3
PBMC [27] = experiment: Immunomodulatory effect in human PBMC cells assessed as increase in LPS-induced TNF-alpha release at 20.2 uM after 24 hrs by sandwich ELISA; assay type: functional, cell-based

Compound | Activity (THP-1 [1]) | Activity (PBMC [2]) | Activity (PBMC [3]) | Activity (PBMC [6]) | Activity (PBMC [8]) | Activity (PBMC [9]) | Activity (PBMC [10]) | Activity (PBMC [11]) | Activity (THP-1 [12]) | Activity (THP-1 [13]) | Activity (PBMC [15]) | Activity (PBMC [16]) | Activity (PBMC [18]) | Activity (PBMC [21]) | other results
C[C@H](NC(=O)C1=C2c3ccccc3S(=O)(=O)N2CCC1)C(=O)N[C@H](CCC(=O)O)C(N)=O | Non-toxic | 94% | 94% | 88.5% | 74% | Non-toxic | 88% | 115% | Non-toxic | 120.2% | 105.5% | 103% | 103.5% |  | Activity (THP-1 [4]): 204.3%; Activity (THP-1 [5]): 92.5%; Activity (PBMC [7]): 98.5%; Activity (THP-1 [14]): Dose-dependent effect; Activity (THP-1 [17]): 90.3%
CCCCOC(=O)[C@@H](CCC(N)=O)NC(=O)[C@H](C)NC(=O)[C@@H](C)O[C@H]1[C@H](O)[C@@H](CO)OC(O)[C@@H]1NC(C)=O (stereo partly drawn) [MURABUTIDE] | Non-toxic | 416.5% | 559% | 158.5% | 439.5% | Non-toxic | 2964.5% | 696.5% | Non-toxic | 182.6% | 332.5% | 152% | 594.5% |  | Activity (PBMC [7]): 107%
C[C@H](NC(=O)CNC(=O)c1cc2ccccc2[nH]1)C(=O)N[C@H](CCC(=O)O)C(=O)O | Non-toxic | 78% |  |  |  | Non-toxic |  | 103.5% | Non-toxic | 118.5% |  |  |  | 95.5% | Activity (PBMC [19]): 63.5%; Activity (PBMC [20]): 76.8%; Activity (PBMC [22]): 68.5%; Activity (PBMC [23]): 96.5%; Activity (PBMC [24]): 42.5%; Activity (PBMC [25]): 90%; Activity (PBMC [26]): 75.8%
CC(=O)N[C@@H]1[C@@H](O[C@H](C)C(=O)N[C@@H](C)C(=O)N[C@@H](CCC(=O)O)C(N)=O)[C@H](O)[C@@H](CO)O[C@H]1O |  |  |  |  |  |  |  |  |  |  |  |  |  |  | Activity (PBMC [27]): Active
C[C@H](NC(=O)CCCCN1C(=O)c2ccccc2S1(=O)=O)C(=O)N[C@@H](CCC(=O)O)C(N)=O | Non-toxic |  |  |  |  | Non-toxic |  |  | Non-toxic | 119.3% |  |  |  |  | 
C[C@H](NC(=O)C1=C2c3ccccc3S(=O)(=O)N2CCC1)C(=O)N[C@H](CCC(=O)O)C(=O)O | Non-toxic |  |  |  |  | Non-toxic |  |  | Non-toxic | 113.3% |  |  |  |  | 
C[C@H](NC(=O)CNC(=O)c1cc2ccccc2[nH]1)C(=O)N[C@H](CCC(=O)O)C(N)=O | Non-toxic | 90.5% |  |  |  | Non-toxic |  | 101% | Non-toxic | 126.2% |  |  |  | 98.5% | Activity (PBMC [19]): 93.5%; Activity (PBMC [20]): 74%; Activity (PBMC [22]): 71.5%; Activity (PBMC [23]): 91.5%; Activity (PBMC [24]): 76%; Activity (PBMC [25]): 98.5%; Activity (PBMC [26]): 102%
C[C@H](NC(=O)COCCN1C(=O)c2ccccc2S1(=O)=O)C(=O)N[C@H](CCC(=O)O)C(N)=O | Non-toxic | 95.5% | 84.5% | 89.5% | 63.5% | Non-toxic | 122% | 104.5% | Non-toxic | 114.3% | 83.5% | 110.5% | 95.5% | 96.5% | 

— ChEMBL document CHEMBL1821722, “Design, synthesis and biological evaluation of novel desmuramyldipeptide analogs” (Eur J Med Chem, 2011)
